In the M2OR odorant receptor database:
Positions count from the first letter of the chain named.

Tests used:
Details in all cases: stereoisomer not certain
[1] = biological target: T1, OR2T34 (Homo sapiens) (UniProt Q8NGX1)
T1 sequence (whole entry): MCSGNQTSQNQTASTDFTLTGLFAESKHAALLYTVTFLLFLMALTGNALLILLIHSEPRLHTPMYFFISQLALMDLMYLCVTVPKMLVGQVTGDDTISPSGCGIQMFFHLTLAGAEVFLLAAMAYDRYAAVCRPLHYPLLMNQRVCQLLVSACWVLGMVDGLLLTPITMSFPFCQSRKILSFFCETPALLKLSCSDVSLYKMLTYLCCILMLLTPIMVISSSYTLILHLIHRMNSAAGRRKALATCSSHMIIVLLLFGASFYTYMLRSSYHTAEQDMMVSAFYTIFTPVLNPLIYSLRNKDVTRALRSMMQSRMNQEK
In short: (§1)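 Values were gathered from published papers (main text and supplementary material), with extra details requested from the original authors when needed, and checked for typos and inconsistencies. Each receptor–molecule pair is called responsive (active) if the original authors judged the measured signal statistically different from baseline, and non-responsive (inactive) otherwise. Assay methods varied by source, often transient mammalian cell-line luciferase assays. Recorded details include cell line, G-protein, co-transfected protein and tags.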

[2] = biological target: T2, OR2T33 (Homo sapiens) (UniProt Q8NG76)
T2 sequence (whole entry): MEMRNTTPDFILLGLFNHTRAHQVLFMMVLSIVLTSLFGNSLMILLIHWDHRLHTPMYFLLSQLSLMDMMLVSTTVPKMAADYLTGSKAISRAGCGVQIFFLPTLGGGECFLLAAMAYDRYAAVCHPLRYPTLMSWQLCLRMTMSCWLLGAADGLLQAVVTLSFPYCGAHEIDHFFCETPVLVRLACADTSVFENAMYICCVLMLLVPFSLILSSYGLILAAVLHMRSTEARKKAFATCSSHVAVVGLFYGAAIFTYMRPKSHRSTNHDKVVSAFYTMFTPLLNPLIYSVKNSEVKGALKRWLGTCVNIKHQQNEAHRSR
In short: as §1

[3] = biological target: T3, OR2T35 (Homo sapiens) (UniProt Q8NGX2)
T3 sequence (whole entry): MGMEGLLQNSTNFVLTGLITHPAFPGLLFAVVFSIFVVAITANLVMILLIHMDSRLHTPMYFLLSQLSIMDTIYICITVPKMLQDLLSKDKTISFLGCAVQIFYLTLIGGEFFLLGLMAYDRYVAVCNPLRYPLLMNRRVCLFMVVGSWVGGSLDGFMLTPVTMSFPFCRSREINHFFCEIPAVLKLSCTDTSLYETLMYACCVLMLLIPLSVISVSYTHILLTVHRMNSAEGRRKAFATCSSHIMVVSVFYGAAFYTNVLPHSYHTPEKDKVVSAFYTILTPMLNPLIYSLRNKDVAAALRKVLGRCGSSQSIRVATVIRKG
In short: as §1

[4] = biological target: T4, OR2T4 (Homo sapiens) (UniProt Q8NH00)
T4 sequence (whole entry): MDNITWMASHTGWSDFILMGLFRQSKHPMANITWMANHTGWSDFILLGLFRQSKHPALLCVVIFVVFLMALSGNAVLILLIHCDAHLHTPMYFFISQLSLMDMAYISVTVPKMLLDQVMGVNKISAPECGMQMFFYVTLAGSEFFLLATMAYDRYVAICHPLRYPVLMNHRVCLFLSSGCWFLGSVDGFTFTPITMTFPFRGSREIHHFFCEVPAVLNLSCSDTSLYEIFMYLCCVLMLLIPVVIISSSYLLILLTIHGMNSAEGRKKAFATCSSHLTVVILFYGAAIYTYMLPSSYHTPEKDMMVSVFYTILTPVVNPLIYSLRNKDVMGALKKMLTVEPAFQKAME
In short: as §1

[5] = biological target: T5, OR2T5 (Homo sapiens) (UniProt Q6IEZ7)
T5 sequence (whole entry): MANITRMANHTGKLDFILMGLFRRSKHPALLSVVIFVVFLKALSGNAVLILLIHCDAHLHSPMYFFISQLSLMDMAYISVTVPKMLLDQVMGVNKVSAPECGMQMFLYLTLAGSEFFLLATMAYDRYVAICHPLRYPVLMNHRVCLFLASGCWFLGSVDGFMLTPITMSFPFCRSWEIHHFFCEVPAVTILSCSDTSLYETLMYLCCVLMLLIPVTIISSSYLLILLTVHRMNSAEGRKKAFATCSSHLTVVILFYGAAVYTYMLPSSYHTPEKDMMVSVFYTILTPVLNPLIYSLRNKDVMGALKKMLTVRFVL
In short: as §1

[6] = biological target: T6, OR2T6 (Homo sapiens) (UniProt Q8NHC8)
T6 sequence (whole entry): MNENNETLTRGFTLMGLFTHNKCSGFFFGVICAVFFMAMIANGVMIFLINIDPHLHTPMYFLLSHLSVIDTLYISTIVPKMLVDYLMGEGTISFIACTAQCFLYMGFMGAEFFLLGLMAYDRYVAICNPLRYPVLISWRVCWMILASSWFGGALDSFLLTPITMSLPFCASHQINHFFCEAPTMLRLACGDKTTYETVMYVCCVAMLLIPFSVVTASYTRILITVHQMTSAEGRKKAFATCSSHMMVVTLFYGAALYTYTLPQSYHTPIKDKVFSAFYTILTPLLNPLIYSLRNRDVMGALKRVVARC
In short: as §1

[7] = biological target: T7, OR2T7 (Homo sapiens) (UniProt P0C7T2)
T7 sequence (whole entry): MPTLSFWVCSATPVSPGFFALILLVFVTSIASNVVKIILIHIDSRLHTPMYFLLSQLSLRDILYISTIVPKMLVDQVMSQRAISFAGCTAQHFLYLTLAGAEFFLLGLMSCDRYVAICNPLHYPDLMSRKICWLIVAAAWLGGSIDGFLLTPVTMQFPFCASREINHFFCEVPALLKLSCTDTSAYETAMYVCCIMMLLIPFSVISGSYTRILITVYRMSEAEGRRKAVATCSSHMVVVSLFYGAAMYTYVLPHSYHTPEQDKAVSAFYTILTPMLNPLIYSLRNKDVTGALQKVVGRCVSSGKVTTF
In short: as §1

[8] = biological target: T8, OR2T8 (Homo sapiens) (UniProt A6NH00)
T8 sequence (whole entry): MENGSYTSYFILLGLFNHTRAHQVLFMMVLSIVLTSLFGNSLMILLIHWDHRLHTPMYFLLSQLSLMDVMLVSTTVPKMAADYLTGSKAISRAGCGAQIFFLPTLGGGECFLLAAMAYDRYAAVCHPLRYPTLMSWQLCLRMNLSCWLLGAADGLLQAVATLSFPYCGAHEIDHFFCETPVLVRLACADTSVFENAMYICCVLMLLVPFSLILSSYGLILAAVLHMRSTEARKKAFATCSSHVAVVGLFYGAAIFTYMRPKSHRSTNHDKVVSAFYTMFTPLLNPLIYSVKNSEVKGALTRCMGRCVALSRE
In short: as §1

[9] = biological target: T9, OR2V1 (Homo sapiens) (UniProt Q8NHB1)
T9 sequence (whole entry): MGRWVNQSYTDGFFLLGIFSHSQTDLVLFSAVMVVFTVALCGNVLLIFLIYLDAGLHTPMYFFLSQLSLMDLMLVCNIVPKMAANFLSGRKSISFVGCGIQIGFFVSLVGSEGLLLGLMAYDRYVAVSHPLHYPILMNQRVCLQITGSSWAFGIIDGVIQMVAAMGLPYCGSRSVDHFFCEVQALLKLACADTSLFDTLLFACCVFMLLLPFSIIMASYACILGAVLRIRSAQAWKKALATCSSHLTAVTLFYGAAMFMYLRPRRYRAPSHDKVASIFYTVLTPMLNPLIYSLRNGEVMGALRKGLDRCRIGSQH
In short: as §1

[10] = biological target: T10, OR2V2 (Homo sapiens) (UniProt Q96R30)
T10 sequence (whole entry): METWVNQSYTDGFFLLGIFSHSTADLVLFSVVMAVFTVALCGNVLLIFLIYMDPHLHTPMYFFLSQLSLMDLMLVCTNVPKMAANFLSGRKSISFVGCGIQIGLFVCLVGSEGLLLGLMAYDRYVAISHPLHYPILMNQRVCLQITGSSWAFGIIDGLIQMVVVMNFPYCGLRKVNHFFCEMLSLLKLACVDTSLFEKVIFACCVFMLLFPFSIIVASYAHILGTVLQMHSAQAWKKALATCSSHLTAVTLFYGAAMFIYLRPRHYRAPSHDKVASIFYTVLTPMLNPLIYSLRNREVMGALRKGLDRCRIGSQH
In short: as §1

[11] = biological target: T11, OR2W1 (Homo sapiens) (UniProt Q9Y3N9)
T11 sequence (whole entry): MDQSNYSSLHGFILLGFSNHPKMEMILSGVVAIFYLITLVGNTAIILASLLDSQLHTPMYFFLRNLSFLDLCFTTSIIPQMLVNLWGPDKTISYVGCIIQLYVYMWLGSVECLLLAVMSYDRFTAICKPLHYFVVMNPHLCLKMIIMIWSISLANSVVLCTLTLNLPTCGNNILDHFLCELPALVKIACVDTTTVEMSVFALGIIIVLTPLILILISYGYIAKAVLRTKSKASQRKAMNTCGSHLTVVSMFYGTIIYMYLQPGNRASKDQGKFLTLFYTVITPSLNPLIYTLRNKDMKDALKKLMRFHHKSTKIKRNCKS
In short: as §1

[12] = tested on: T12, OR2T3 R298C
T12 sequence (whole entry): T1 sequence (whole entry) with H109Y, M202T, T204M, T214A, R239H, R267P, R298C
In short: as §1

[13] = tested on: T13, OR2T3 Y109H
T13 sequence (whole entry): T1 sequence (whole entry) with M202T, T204M, T214A, R239H, R267P
In short: as §1

[14] = tested on: T14, OR2T5 K13R K41M G45E
T14 sequence (whole entry): T5 sequence (whole entry) with K13R, K41M, G45E
In short: as §1

[15] = tested on: T15, OR2T5 K13R L134F
T15 sequence (whole entry): T5 sequence (whole entry) with K13R, L134F
In short: as §1

[16] = tested on: T16, OR2T6 C23G
T16 sequence (whole entry): T6 sequence (whole entry) with C23G
In short: as §1

[17] = tested on: T17, OR2T7
T17 sequence (whole entry): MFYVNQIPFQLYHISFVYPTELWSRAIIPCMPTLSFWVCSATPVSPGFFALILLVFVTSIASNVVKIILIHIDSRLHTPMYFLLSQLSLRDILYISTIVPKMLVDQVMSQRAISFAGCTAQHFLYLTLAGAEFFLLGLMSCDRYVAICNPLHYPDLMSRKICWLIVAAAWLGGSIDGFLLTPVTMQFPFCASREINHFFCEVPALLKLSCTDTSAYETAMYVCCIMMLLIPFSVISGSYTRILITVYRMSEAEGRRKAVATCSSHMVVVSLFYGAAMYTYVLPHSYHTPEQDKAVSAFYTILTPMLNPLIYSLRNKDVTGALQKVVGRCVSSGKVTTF
In short: as §1

[18] = tested on: T18, OR2W1 G96V
T18 sequence (whole entry): T11 sequence (whole entry) with G96V
In short: as §1

Measured: odorant receptor agonist call

Cc1occc(=O)c1OC(=O)C(C)C
inactive: [1]

CC(CC=O)c1ccc(C(C)(C)C)cc1 (configuration not stated)
inactive: [1]

CC1CCCCCCCCCCCCC(=O)C1 (configuration not stated)
not listed: [12] | [13] | [14] | [15] | [16] | [17] | [18]
inactive: all other assays above

CCC(=O)C=CC1C(C)=CCCC1(C)C (configuration not stated)
inactive: [1]

C=CC(C)(O)CCC=C(C)CCC=C(C)C (configuration not stated)
inactive: [1]

CCC1OC(C)=C(O)C1=O (configuration not stated)
not listed: [7]
inactive: all other assays above
